# Test results published in ChEMBL document CHEMBL2346664, “Synthesis, characterization and in vitro anticancer evaluation of novel 1,2,4-triazolin-3-one derivatives” (2013).
# Tests used:
# Assay type in all cases: functional
# HT-29 = experiment: Growth inhibition of human HT-29 cells assessed as cell growth at 10 '-4 M after 48 hrs by sulforhodamine B assay; details: HT-29, 48 h, read-out: Activity
# T47D [1] = experiment: Growth inhibition of human T47D cells assessed as cell growth at 10 '-4 M after 48 hrs by sulforhodamine B assay; details: read-out: Activity
# OVCAR-8 = experiment: Growth inhibition of human OVCAR8 cells assessed as cell growth at 10 '-5 M after 48 hrs by sulforhodamine B assay; details: OVCAR-8, 48 h, read-out: Activity
# NCI-H522 = experiment: Growth inhibition of human NCI-H522 cells assessed as cell growth at 10 '-5 M after 48 hrs by sulforhodamine B assay; details: NCI-H522, 48 h, read-out: Activity
# HOP-62 = experiment: Growth inhibition of human HOP62 cells assessed as cell growth at 10 '-8 M after 48 hrs by sulforhodamine B assay; details: HOP-62, 48 h, read-out: Activity
# 786-0 = experiment: Growth inhibition of human 786-0 cells assessed as cell growth at 10 '-6 M after 48 hrs by sulforhodamine B assay; details: 786-0, 48 h, read-out: Activity
# Procedure, shortened: (§1)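 Percent growth at each of the five concentrations of the 48 h continuous-exposure NCI SRB screen. Drug stocks were in DMSO at 400× the top final concentration and diluted in medium with gentamicin. Growth was calculated as [(Ti-Tz)/(C-Tz)]×100 when Ti ≥ Tz, or [(Ti-Tz)/Tz]×100 when Ti < Tz. Tz plates were fixed at drug addition; untreated wells served as control. Absorbance was read at 515 nm.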
# HL-60(TB) = experiment: Growth inhibition of human HL-60(TB) cells assessed as cell growth at 10 '-4 M after 48 hrs by sulforhodamine B assay; details: HL-60, 48 h, read-out: Activity
# Procedure, shortened: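 Five-dose NCI protocol with final concentrations of 0.01–100 µM and drug diluted from a DMSO stock (400× the top concentration) in medium with gentamicin. Cells were pre-incubated 24 h, then exposed 48 h at 37 °C. Suspension cells were fixed with 16% final TCA, SRB-stained and read at 515 nm. Percentage growth at each level was [(Ti−Tz)/(C−Tz)]×100, or [(Ti−Tz)/Tz]×100 when Ti < Tz.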
# NCI-H23 = experiment: Growth inhibition of human NCI-H23 cells assessed as growth inhibition at 10 uM after 48 hrs by sulforhodamine B assay; details: NCI-H23, 48 h, read-out: GI
# T47D [2] = experiment: Growth inhibition of human T47D cells assessed as cell growth at 10 '-7 M after 48 hrs by sulforhodamine B assay; details: read-out: Activity
# OVCAR-5 = experiment: Growth inhibition of human OVCAR5 cells assessed as cell growth at 10 '-8 M after 48 hrs by sulforhodamine B assay; details: OVCAR-5, 48 h, read-out: Activity
# SNB-75 = experiment: Growth inhibition of human SNB75 cells assessed as cell growth at 10 '-8 M after 48 hrs by sulforhodamine B assay; details: SNB-75, 48 h, read-out: Activity
# SF-295 = experiment: Growth inhibition of human SF295 cells assessed as cell growth at 10 '-8 M after 48 hrs by sulforhodamine B assay; details: SF-295, 48 h, read-out: Activity
# CAKI-1 = experiment: Growth inhibition of human CAKI-1 cells assessed as cell growth at 10 '-7 M after 48 hrs by sulforhodamine B assay; details: CAKI-1, 48 h, read-out: Activity; procedure, shortened: as §1
# HCT-15 [3] = experiment: Growth inhibition of human HCT15 cells assessed as cell growth at 10 '-8 M after 48 hrs by sulforhodamine B assay; details: HCT-15, 48 h, read-out: Activity
# HCT-15 [4] = experiment: Growth inhibition of human HCT15 cells assessed as cell growth at 10 '-6 M after 48 hrs by sulforhodamine B assay; details: HCT-15, 48 h, read-out: Activity
# TK-10 = experiment: Growth inhibition of human TK10 cells assessed as growth inhibition at 10 uM after 48 hrs by sulforhodamine B assay; details: TK-10, 48 h, read-out: GI
# ACHN = experiment: Growth inhibition of human ACHN cells assessed as growth inhibition at 10 uM after 48 hrs by sulforhodamine B assay; details: read-out: GI
# Procedure, shortened: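 Percent growth inhibition from the single 10^-5 M NCI-60 screen, reported as 100 minus growth percent. Growth percent was measured after 48 h drug exposure at 37 °C, 5% CO2, using TCA fixation, SRB staining and absorbance at 515 nm, against untreated controls and time-zero plates.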
# IGROV-1 = experiment: Growth inhibition of human IGROV1 cells assessed as cell growth at 10 '-7 M after 48 hrs by sulforhodamine B assay; details: IGROV-1, 48 h, read-out: Activity
compound,measurement,setting,value
Cc1cc(=O)oc2cc(OCCn3c(C)nn(-c4ccc(Cl)cc4)c3=O)ccc12,growth at 100 µM,HT-29,9%
same,growth at 100 µM,T47D [1],36%
same,growth at 10 µM,OVCAR-8,31%
same,growth at 10 µM,NCI-H522,24%
same,growth at 0.01 µM,HOP-62,101%
same,growth at 1 µM,786-0,97%
same,growth at 100 µM,HL-60(TB),1%
same,inhibition of growth at 10 µM,NCI-H23,54.2%
same,growth at 0.1 µM,T47D [2],99%
same,growth at 0.01 µM,OVCAR-5,105%
same,growth at 0.01 µM,SNB-75,88%
same,growth at 0.01 µM,SF-295,94%
same,growth at 0.1 µM,CAKI-1,92%
same,growth at 0.01 µM,HCT-15 [3],98%
same,growth at 1 µM,HCT-15 [4],80%
same,inhibition of growth at 10 µM,TK-10,40.4%
same,inhibition of growth at 10 µM,ACHN,58.1%
same,growth at 0.1 µM,IGROV-1,112%
